Results reported in ChEMBL document CHEMBL2021826, “Ester and carbamate ester derivatives of Biochanin A: synthesis and in vitro evaluation of estrogenic and antiproliferative activities” (Bioorg Med Chem, 2012).
Activity calls are given as the source filed them. The rule behind the calls is not given here.

What was measured:
[1] = Estrogenic activity at estrogen receptor in human MCF7:D5L cells co-expressing ERE assessed as induction of luciferase gene expression after 16 hrs by microplate reader; type: cell-based
Summary of the method: (§1)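 MCF-7:D5L cells (MCF-7 stably carrying ERE-driven luciferase reporter) plated at 12,000/well in phenol red-free MEM with 1 µg/mL insulin and 5% DCC-FBS. Compounds up to 10 µM, or DMSO (0.1% final), added 72 h after plating. Luciferase read 16 h later, as % of vehicle. Three independent experiments in triplicate.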

Homo sapiens [2] = species on record: Homo sapiens; experiment: Estrogenic activity at estrogen receptor in human MCF7:D5L cells co-expressing ERE assessed as induction of luciferase gene expression at 1 micoM after 16 hrs by microplate reader relative to untreated vehicle control; type: cell-based; summary of the method: as §1
Homo sapiens [3] = species on record: Homo sapiens; experiment: Estrogenic activity at estrogen receptor in human MCF7:D5L cells co-expressing ERE assessed as induction of luciferase gene expression at 10 micoM after 16 hrs by microplate reader relative to untreated vehicle control; type: cell-based; summary of the method: as §1
MCF7 [4] = experiment: Antiproliferative activity against estrogen-deficient human MCF7 cells at 1 uM after 72 hrs by MTT assay relative to untreated vehicle control; type: functional
Summary of the method: (§2)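 MCF-7 cells plated at 8000/well in phenol red-free MEM with 1 µg/mL insulin and 5% DCC-FBS (estrogen-free). Compounds up to 10 µM (0.01–10 µM), or DMSO vehicle at 0.1% final, added 24 h after plating. MTT conversion read 72 h later at 550 and 690 nm (reference), as % of vehicle. […] Three independent experiments in triplicate.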

MCF7 [5] = experiment: Antiproliferative activity against estrogen-deficient human MCF7 cells at 10 uM after 72 hrs by MTT assay relative to untreated vehicle control; type: functional; summary of the method: as §2
[6] = Estrogenic activity at estrogen receptor in human Ishikawa cells assessed as induction of alkaline phosphatase expression after 72 hrs by microplate reader; type: cell-based
Summary of the method: (§3)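 Ishikawa cells plated at 12,000/well in phenol red-free MEM, 1 µg/mL insulin, 5% DCC-FBS. Compounds up to 10 µM, or DMSO (0.1% final), added 24 h after plating. Alkaline phosphatase activity read 72 h later on a plate reader, as % of vehicle-treated cells. […] Three independent experiments in triplicate.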

Ishikawa [7] = experiment: Estrogenic activity at estrogen receptor in human Ishikawa cells assessed as induction of alkaline phosphatase expression at 1 uM after 72 hrs by microplate reader relative to untreated vehicle control; type: cell-based; summary of the method: as §3
Ishikawa [8] = experiment: Estrogenic activity at estrogen receptor in human Ishikawa cells assessed as induction of alkaline phosphatase expression at 10 uM after 72 hrs by microplate reader relative to untreated vehicle control; type: cell-based; summary of the method: as §3
MCF7 [9] = experiment: Growth stimulation of estrogen-deficient human MCF7 cells at 0.01 to 10 uM after 72 hrs by MTT assay; type: functional, cell-based; summary of the method: as §2
Ishikawa [10] = experiment: Growth stimulation of human Ishikawa cells at 10 uM after 72 hrs by MTT assay; type: functional, cell-based
MCF7 [11] = experiment: Stimulation of proliferation of estrogen-deficient human MCF7 cells after 72 hrs by MTT assay; conditions: MCF7, 72 h
MCF7 [12] = experiment: Growth stimulation of human MCF7:D5L cells co-expressing ERE assessed as increase in viable cell number by MTT assay; type: functional, cell-based
MCF7 [13] = experiment: Antiproliferative activity against estrogen-deficient human MCF7 cells after 72 hrs by MTT assay; type: functional, cell-based; conditions: MCF7, 72 h; summary of the method: as §2
Homo sapiens [14] = species on record: Homo sapiens; experiment: Estrogenic activity at estrogen receptor in human MCF7:D5L cells co-expressing ERE assessed as induction of luciferase gene expression at => 0.1 nM after 16 hrs by microplate reader in presence of 100 nM ER destabilizer fulvestrant; type: cell-based
Summary of the method: (§4)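 Separate wells received 100 nM PPT, or 100 nM MPP with or without 100 nM DPN, added 72 h after plating. Luciferase measured 16 h later relative to vehicle. Mean ± SEM, three experiments in triplicate; t-test vs vehicle.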

Ishikawa [15] = experiment: Estrogenic activity at estrogen receptor in human Ishikawa cells assessed as induction of alkaline phosphatase expression at => 0.1 nM after 72 hrs by microplate reader relative to untreated vehicle control in presence of 100 nM ER destabilizer fulvestrant; type: cell-based
Summary of the method: (§5)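 Separate wells received 100 nM PPT, or 100 nM MPP with or without 100 nM DPN. AlkP activity read 72 h after dosing, relative to vehicle. Mean ± SEM of three experiments in triplicate; t-test vs vehicle.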

Homo sapiens [16] = species on record: Homo sapiens; experiment: Estrogenic activity at estrogen receptor in human MCF7:D5L cells co-expressing ERE assessed as induction of luciferase gene expression at 100 nM after 16 hrs by microplate reader relative to untreated vehicle control; type: cell-based; summary of the method: as §4
Homo sapiens [17] = species on record: Homo sapiens; experiment: Estrogenic activity at estrogen receptor in human MCF7:D5L cells co-expressing ERE assessed as induction of luciferase gene expression at 100 nM after 16 hrs by microplate reader in presence of 100 nM ERalpha antagonist MPP; type: functional, cell-based; summary of the method: as §4
Ishikawa [18] = experiment: Estrogenic activity at estrogen receptor in human Ishikawa cells assessed as induction of alkaline phosphatase expression at 100 nM after 72 hrs by microplate reader; type: cell-based; summary of the method: as §5
[19] = Estrogenic activity at estrogen receptor in human Ishikawa cells assessed as induction of alkaline phosphatase expression at 100 nM after 72 hrs by microplate reader relative to estradiol in presence of 100 nM ERalpha antagonist MPP; type: functional; summary of the method: as §5
MDA-MB-231 [20] = experiment: Antiproliferative activity against ERalpha-deficient human MDA-MB-231 cells assessed as inhibition of cell proliferation at 10 uM after 72 hrs by MTT assay; type: functional; conditions: MDA-MB-231, 72 h
Summary of the method: (§6)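 MDA-MB-231 breast adenocarcinoma cells in phenol red-free MEM with 1 µg/mL insulin and 5% dextran-coated charcoal-treated FBS. Compound added 24 h after plating, DMSO vehicle at 0.1% final. Viable cells read 72 h later as MTT-formazan absorbance, 550 minus 690 nm reference, expressed as % of vehicle-treated cells.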

MDA-MB-231 [21] = experiment: Antiproliferative activity against ERalpha-deficient human MDA-MB-231 cells assessed as inhibition of cell proliferation at 1 uM after 72 hrs by MTT assay; type: functional, cell-based; summary of the method: as §6
Ishikawa [22] = experiment: Inhibition of estradiol-stimulated cell proliferation of human Ishikawa cells at 1 uM after 72 hrs by MTT assay; type: functional, cell-based
Ishikawa [23] = experiment: Inhibition of estradiol-stimulated cell proliferation of human Ishikawa cells at 10 uM after 72 hrs by MTT assay; type: functional, cell-based

SMILES	EC50 [1]	Efficacy (Homo sapiens [2])	Efficacy (Homo sapiens [3])	Efficacy (MCF7 [4])	Efficacy (MCF7 [5])	EC50 [6]	Efficacy (Ishikawa [7])	Efficacy (Ishikawa [8])	Activity (MCF7 [9])	EC50 (MCF7 [11])	Activity (MCF7 [12])	further results
COc1ccc(-c2coc3cc(O)cc(O)c3c2=O)cc1 [BIOCHANIN]	300 nM	490%	733%	161%	167%	420 nM	310%	309%	Active	210 nM		Activity (Ishikawa [10]): Active
COc1ccc(-c2coc3cc(OC(=O)CBr)cc(O)c3c2=O)cc1	180 nM	584%	1320%	156%	154%	520 nM	332%	387%	Active	280 nM	inactive	
COc1ccc(-c2coc3cc(OC(=O)NCCCl)cc(O)c3c2=O)cc1	140 nM	635%	1140%	139%	166%	660 nM	295%	445%	Active	680 nM	inactive	
COc1ccc(-c2coc3cc(OC(=O)NCCBr)cc(O)c3c2=O)cc1	220 nM	531%	1050%	151%	145%	620 nM	302%	440%	Active	420 nM	inactive	
C[C@]12CC[C@@H]3c4ccc(O)cc4CC[C@H]3[C@@H]1CC[C@@H]2O [ESTRADIOL]	0.0196 nM	402%	402%	185%	185%	0.0246 nM	440%	440%				EC50 (MCF7 [13]): 0.0064 nM; Activity (Homo sapiens [14]): inactive; Activity (Ishikawa [15]): inactive
COc1ccc(-c2coc3cc(OC(=O)CCl)cc(O)c3c2=O)cc1	140 nM	823%	1310%	152%	155%	470 nM	314%	354%	Active	550 nM	inactive	
CCCc1c(-c2ccc(O)cc2)nn(-c2ccc(O)cc2)c1-c1ccc(O)cc1 [PROPYLPYRAZOLETRIOL]												Activity (Homo sapiens [16]): Active; Activity (Homo sapiens [17]): inactive; Activity (Ishikawa [18]): Active; Activity [19]: 70%
CCCCCCCCCCCNC(=O)Oc1cc(O)c2c(=O)c(-c3ccc(OC)cc3)coc2c1	320 nM	524%	803%	117%	108%	1700 nM	203%	375%	inactive		inactive	inhibition at 10 µM (MDA-MB-231 [20]): 21%; inhibition (MDA-MB-231 [21]): inactive; inhibition (Ishikawa [22]): Active; inhibition (Ishikawa [23]): Active
